Compound activity from PubChem BioAssay.
Shown are actives, neighbours in structure and some others; about 4.3% of the full set was active somewhere.
STAT1 act: STAT1 signaling activators, primary screen, cell-based, HTS, luciferase reporter | NIH 3T3 STAT1-luciferase reporter, IFN-gamma, luminescence; 100% = IFN-gamma alone, no compound | activation (% of control), % at 5.5 µM | 200,000 tested, 2.6% active;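 active = activation above the screen-wide mean activation plus 3 SD, cut at about 130% in these data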;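 note: raw ratio to IFN-gamma control signal so 100% means no change and 0% no light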
STAT3 activator: IL-6 driven STAT3 reporter potentiators, primary screen, U3A cells, luciferase, luminescence, MLSCN library. 190,000 tested, 0.91% active. activation (% of control), % at 5.6 µM. IL-6 STAT3-luciferase reporter; 100% = signal with IL-6 EC80 alone;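 active = activation above the screen-wide mean of compound activation plus 3 SD, cut at about 130% in these data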;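 note: 0% = background luminescence of wells with medium and substrate only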
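Material: STAT1-lacking human U3A cells, STAT3 luciferase reporter | Benchmarks: IL-6-only wells as 100% reference | Probe or stimulus: IL-6 (33 ng/mL) | Timing: Compound 1 h, then IL-6 6 h at 37 °C | Detection: Luminescence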
STAT1 blocker: STAT1 signaling inhibitors, primary screen, cell-based, HTS, luciferase reporter; NIH 3T3 STAT1-luciferase reporter, IFN-gamma, luminescence; inhibition, % at 5.5 µM; 200,000 tested, 0.35% active;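 active = inhibition above a set limit, the mean inhibition across all tested compounds plus 3 SD, cut at about 34% in these data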;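 note: 0% = IFN-gamma with DMSO and 100% = IFN-gamma with 300 µM nifuroxazide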
STAT3 blocker: IL-6 driven STAT3 reporter inhibitors, primary screen, U3A cells, luciferase, luminescence, MLSCN library | IL-6 STAT3-luciferase reporter; host cell line lacks STAT1 | 190,000 tested, 0.89% active | inhibition, % at 5.5 µM;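 active = inhibition above the mean inhibition across all screened compounds plus 3 SD, cut at about 44% in these data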;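 note: 0% = DMSO only wells and 100% = 100 µM nifuroxazide control wells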
STAT1 act conf: STAT1 signaling activators, confirmation, cell-based, HTS, luciferase reporter. shares compounds with STAT1 act. NIH 3T3 STAT1-luciferase reporter, IFN-gamma potentiation, luminescence; 100% = IFN-gamma EC80 alone, no compound. activation (% of control), % at 5.7 µM. 1,200 tested, 97% active. AID 1262, 2008;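 active = activation above a set limit carried over from the earlier primary STAT1 screen, cut at about 140% in these data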;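 note: simple ratio to median IFN-gamma plus DMSO wells so 0% means no light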
NFkB act: NF-kB reporter activators, TNF-alpha stimulated, counter-screen for STAT1 activator project, cell-based, HEK293T, luciferase luminescence. shares compounds with STAT1 act. 100% = TNF-alpha with vehicle only. activation (% of control), % at 5.7 µM. 1,200 tested, 43% active. AID 1306, 2008;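 active = activation above the mean of solvent-only control wells plus 3 SD, set per campaign, cut at about 130% in these data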;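 note: TNF-alpha given at a submaximal dose yielding about 80% of full reporter signal; values are well signal over median control so 100% means no change and 0% no light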
STAT3 act STAT1c: STAT3 reporter activation by STAT1 hits, confirmation, counter-screen for STAT1 activator project, U3A cells, luciferase, luminescence; activation (% of control), % at 5.7 µM; shares compounds with STAT1 act; IL-6; cells lack STAT1; 100 = IL-6 alone, no compound effect; 1,200 tested, 46% active; AID 1316, 2008;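 active = activation above the solvent-only control well mean plus 3 SD, set per plate batch, cut at about 110% in these data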;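 note: 0% = no luminescence and 100% = median IL-6 plus DMSO wells; higher means more STAT3 reporter activation so hits are non-selective activators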
* hit, by the source's call; · = no result given.

SMILES	STAT1 act	STAT3 activator	STAT1 blocker	STAT3 blocker	STAT1 act conf	NFkB act	STAT3 act STAT1c
Cc1ccccc1OCC(=O)N1CCCc2ccccc21	101.4	91.7	-1.5	9.7	·	·	·
CCc1ccccc1NC(=S)N(CCCN1CCOCC1)Cc1cccs1	91.5	89.3	9.7	16.0	·	·	·
O=C(Nc1ccc2c(c1)CCC2)c1ccccc1F	178.8*	78.3	-87.3	27.4	221.6*	123.3	97.0
O=C(O)CCCCCn1c(SCc2cc(=O)n3ccccc3n2)nc2ccsc2c1=O	100.6	93.0	-0.6	11.5	·	·	·
O=C(COC(=O)c1ccc(Br)o1)Nc1cccc(S(=O)(=O)N2CCCCCC2)c1	93.5	98.6	7.0	7.5	·	·	·
C=CCn1c(COc2cccc(C)c2)nnc1SCn1nnc2ccccc2c1=O	94.2	94.8	6.6	9.7	·	·	·
CCSc1nnc(CNC(=O)C23CC4CC(CC(C4)C2)C3)n1C1CCCCC1	93.9	101.9	6.7	-3.7	·	·	·
O=C(N/N=C/c1ccc(Br)cc1)c1ccc(Br)o1	158.6*	103.7	-66.8	-1.5	189.9*	137.0*	113.3*
O=C1Nc2ccccc2C1(O)c1ccccc1 (stereo unspecified)	98.1	99.5	0.6	7.3	·	·	·
Cc1ccc2nc(NC(=O)/C=C/c3ccc4c(c3)OCO4)sc2c1	104.3	94.4	-2.2	4.6	·	·	·
CC1(C)CC(=NOC(=O)c2ccccc2)CC(C)(C)N1O	90.2	97.4	11.0	2.2	·	·	·
Cc1cc(NC(=O)Nc2ccccc2F)ccc1Br	181.1*	93.0	-93.1	13.2	231.8*	141.1*	111.6*
Cc1cccc(/N=C/c2c(O)[nH]c3ccccc23)n1	158.4*	111.0	-64.3	-8.0	170.6*	111.6	124.4*
O=C(COc1ccc(Cl)cc1[N+](=O)[O-])NC1CCCCC1	160.4*	88.1	-65.1	19.2	166.5*	121.3	110.8*
O=C(N/N=C/c1ccccc1F)c1csc2c1CCCC2	156.9*	71.4	-62.2	37.5	217.3*	120.3	105.4
CCc1cc(CNC(=O)CCc2nnc(CCCc3ccccc3)o2)on1	158.0*	111.3	-65.3	-9.6	168.1*	124.7	115.1*
O=C(NCCSc1ccccc1)c1ccc(Br)cc1	157.2*	98.3	-63.9	2.9	205.5*	116.1	111.5*
COc1ccc(Nc2oc(-c3cccs3)nc2C#N)cc1	150.8*	95.0	-55.5	8.2	160.2*	119.7	94.2
Cc1csc(SCC(=O)NCc2ccccc2Cl)n1	95.7	97.9	2.6	8.7	·	·	·
O=C(COc1ccc(F)cc1Br)N1CCc2ccccc21	165.6*	88.5	-71.1	12.9	222.6*	135.5*	115.5*
O=C1NCCCC1C(=O)Nc1ccccc1C(F)(F)F (stereo unspecified)	103.0	99.6	-3.3	5.0	·	·	·
Cc1cc(C=C2C(=O)c3ccccc3C2=O)c(C)n1-c1ccc(C(=O)O)cc1	103.8	97.6	-6.1	7.8	·	·	·
CCNC(=O)c1sc2cc(C)ccc2c1Cl	127.5	91.8	-32.6	15.4	·	·	·
CNC(=O)c1ccc(-c2ccc(F)cc2)s1	119.2	92.5	-21.1	14.2	·	·	·
CCc1ccc2nc(NC(=O)CCCc3cccs3)sc2c1	118.1	110.6	-19.7	-14.7	·	·	·
O=S(=O)(c1ccccc1)n1ccc(-c2cnc(-c3ccccc3)s2)n1	127.2	91.1	-30.2	16.5	·	·	·
O=CNC(=O)c1ccccc1C(=O)O	99.2	94.3	0.8	9.8	·	·	·
Clc1ccc(-c2cn3cc(Br)ccc3n2)cc1Cl	164.9*	90.7	-72.0	13.5	222.2*	100.0	121.6*
